Bioassay records: PubChem, several laboratories
In the library only some 4.1% were active in any assay of this set; here they are far more common.
H9c2 TAG inh = inhibitors of triacylglycerol accumulation, primary screen, cell-based, uHTS, fluorescence, H9c2; AID 651582, 2012; H9c2 cells, Nile Red lipid (TAG) fluorescence; cells loaded with 200 µM oleic acid; inhibition, % at 12.5 µM; hit rate 0.66% among 230,000;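 active means pattern-corrected inhibition of lipid staining of at least 50% with the nuclear-stain viability signal not falling by more than 50%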
SMARCA2 act = SMARCA2 (BRM) function activators, primary screen, cell-based, luminescence, high throughput; MG213 cells, MMTV-luciferase reporter, dexamethasone, overnight; AID 652017, 2013; hit rate 1% among 370,000; activation, % at 9.1 µM; in the data active means activation above about 7.8%
TbMetRS inhib = T. brucei MetRS inhibitors, primary screen, biochemical, luminescence; methionyl-tRNA synthetase (Trypanosoma brucei brucei); purified T. brucei MetRS, ATP depletion, Kinase-Glo luminescence; inhibition, % at 11.9 µM; hit rate 0.4% among 360,000;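 active means inhibition above a per-plate cutoff of the control wells' mean inhibition plus 3 SD, cut at about 5.5% in these data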
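Material: parasite MetRS enzyme / Replication: singlicate, one well per compound / Signal: luminescence of leftover ATP / Schedule: 2 h aminoacylation at 25 °C after 15 min preincubation / Medium: HEPES-MgCl2-KCl buffer plus DTT, spermine, BSA, pyrophosphatase / Doses: 11.9 µM single point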
AHR activator = AHR activators, primary screen, cell-based, luminescence, luciferase reporter, human; AHR-responsive luciferase reporter cells; activation, % at 5 µM; hit rate 2.5% among 320,000; AID 2796, 2010; in the data active means activation above about 47%
Efflux pump inh = inhibitors of Candida efflux pumps in yeast, primary screen, S. cerevisiae, Nile Red, multiplex | S. cerevisiae Candida pump triplex | inhibition, % at 10 µM | hit rate 0.44% among 330,000 | AID 485275, 2010;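 active means plate passing quality check with inhibition over a set limit, or well fluorescence over plate mean plus 4 SD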;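 further: Nile Red retained in pooled yeast measured as flow cytometry median fluorescence; higher means more Nile Red kept so more efflux inhibition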
Numbers stand for hits; – = inactive; · = no result given; ! = not confirmed by another sample.

SMILES	H9c2 TAG inh	SMARCA2 act	TbMetRS inhib	AHR activator	Efflux pump inh
COCCNC(=S)N/N=C(\C)c1ccc(-n2ccnc2)cc1	·	–	–	87	–
CC(=O)C1=C(c2ccccc2)N(C(C)=O)n2c(C)nnc2S1	·	–	–	51	–
CCc1ccc2c(c1)[C@H]1OCC[C@H]1[C@@H](c1cccs1)N2	·	–	–	78.4	–
O=C(NCCc1c[nH]c2ccccc12)c1cncc(Br)c1	–	–	–	49	–
C[C@@H]1CN([C@H](C)CO)C(=O)CCCn2cc(nn2)CO[C@H]1CN(C)S(=O)(=O)c1cn(C)cn1	·	–	·	·	·
CN(CCO)c1ccc2c(c1)Oc1ccccc1CN(Cc1cn(Cc3ccc(C(F)(F)F)cc3)nn1)S2(=O)=O	·	–	·	·	·
CS(=O)(=O)N1CCN(c2ccc(NC(=O)c3ccc(-c4ccc(Cl)cc4)o3)cc2)CC1	·	–	–	–	–
COc1cccc(CC(=O)N(Cc2ccccc2)c2ccccc2C(=O)Nc2cc(OC)ccc2OC)c1	·	–	·	·	·
CCN(C)C(=O)CNc1nnnn1-c1ccccc1	·	–	·	·	·
COc1ccc(OC)c(Nc2nc(-c3c(C)nc4ncccn34)cs2)c1	·	–	–	–	–
O=C(N/N=C/c1ccccn1)c1cc(-c2cccc3ccccc23)n[nH]1	–	–	–	69.7	–
COc1ccc(S(=O)(=O)N2CCCc3nc(-c4ccc(F)cc4)ccc32)cc1	·	–	·	·	·
COC(=O)c1c(NC(=O)c2nn(C)cc2Cl)sc2c1CCCC2	·	–	–	–	–
CCCCNS(=O)(=O)CC1NCc2cc(F)ccc21 (centres undefined)	·	–	·	·	·
CN(C)S(=O)(=O)Oc1cc(Cl)ccc1C(=O)Nc1ccc(F)cc1F	·	–	–	74	–
Cc1ccc(-c2nnc(Nc3ccc(CC(N)=O)cc3)c3ccccc23)cc1S(N)(=O)=O	·	–	–	–	1.7
CN(CCc1ccccn1)C(=O)[C@@H](Cc1ccccc1)NC(=O)[C@H]1O[C@@H](n2ccc(=O)[nH]c2=O)[C@H](O)[C@@H]1O	·	–	·	·	·
COc1cc(C(=O)NNc2nc3cc4c(cc3s2)OCO4)cc(OC)c1OC	–	–	–	–	–
COc1ccccc1/C=C/C(=O)N1CCOCC1	–	–	–	–	–
CCCCNC(=O)NS(=O)(=O)c1ccc(NC(=O)CSc2ncnc3scc(-c4ccc(C)cc4)c23)cc1	·	–	·	·	·
Fc1cccc(CSc2nnc3c(n2)[nH]c2ccccc23)c1	–	–	–	–	–
Brc1ccc(-c2nnc(-c3ccco3)o2)cc1	–	–	–	–	–
COc1ccc(/C=N/NC(=O)c2nc(-c3ccccc3)cc(-c3ccccc3)n2)cc1O	·	–	–	52.1	–
CCCCCCCCCCCCCCCC[n+]1cccc(C(=O)N(CC)CC)c1	58.6!	–	–	–	–
COC(=O)[C@H](CC(C)C)N(CCCc1cn(Cc2ccccc2)nn1)S(=O)(=O)c1ccc(F)cc1Br	·	–	·	·	·
SMILES	H9c2 TAG inh	SMARCA2 act	TbMetRS inhib	AHR activator	Efflux pump inh
CNc1nc(Nc2ccc([N+](=O)[O-])cc2)nc(OCC(F)(F)F)n1	–	–	–	62.2	–
CCc1cccc(NC(=S)Nc2cccc3ccccc23)c1	–	–	–	78	–
NNC(=O)c1ccc(COc2ccc(Br)cc2)o1	·	–	–	78	–
COc1ccc(NC(=O)Nc2ccc(C)cc2OC(F)F)cc1OC	–	–	–	–	–
CCOCCCNc1nc2ccccc2[nH]1	–	–	8.2	–	–
CCCN1CCN(CCCNC(=S)Nc2ccc3nc(N4CCN(CC)CC4)cc(C)c3c2)CC1	–	–	–	–	–
CCCCc1cc(=O)oc2cc(C)cc(OCC(=O)Nc3cccnc3)c12	·	–	–	51.2	–
Cc1cc(N2CCN(C(=O)OC(C)(C)C)C[C@H]2C)ccc1N1CC[C@@H](O)C1	·	–	·	·	·
COc1ccccc1C(=O)Nc1ccncc1	–	–	–	–	–
CN(C)C1=NC(=O)/C(=C/c2ccc(-c3ccc(S(N)(=O)=O)cc3)o2)S1	·	·	·	–	–
CCN(CC(=O)Nc1c(F)cccc1F)C(=O)c1ccc2c(c1)NC(=O)C(C)S2 (centres undefined)	–	–	–	–	–
CCCCNc1nc(N(C)c2ccccc2)nc(-n2ccnc2)n1	·	–	–	61	–
O=C1N=C(N2CCOCC2)S/C1=C\c1ccc(-c2ccccc2Cl)o1	·	–	–	50	–
CCOC(=O)N1CCN(C(=O)CSCC(=O)Nc2nc(-c3ccc(C)cc3)cs2)CC1	–	–	–	–	–
CCN1CCC(O)(/C=C/c2ccc(C(C)C)cc2)C(C(=O)/C=C/c2ccc(C(C)C)cc2)C1 (centres undefined)	66	–	–	·	·
CN(C)c1ccc(NC(=O)c2cccc(C(=O)Nc3ccc(N(C)C)cc3)n2)cc1	·	–	–	68	–
COc1ccc(O)c(-c2cc(-c3cccc(Br)c3)n[nH]2)c1	–	–	–	64	–
CCn1c2ccccc2c2cc(NC(C)=O)ccc21	–	–	–	50.5	–
CCOc1ccc(NC(=S)Nc2cccc3cnccc23)cc1	·	–	–	60	–
O=C(Cn1nc(-c2ccccc2)ccc1=O)NCCc1cccc(F)c1	·	–	·	·	·
CCC(=O)N1c2ccc(C)cc2C2=NNC(=S)NC21O (centres undefined)	–	–	–	61.8	–
O=C(N/N=C/c1c(O)ccc2ccccc12)c1cccnc1	·	–	–	73	–
CCn1c(=O)n(CC(=O)N2CCCN(Cc3ccccc3)CC2)c(=O)c2ccccc21	·	–	·	·	·
CCCNC(=O)C(=O)Nc1ccc(N(C)C)cc1	–	–	–	68	–
CO[C@@H]1[C@H](O)CC[C@]2(O)CN(c3ccc(F)cc3)[C@](C)([C@H](O)CC=C(C)C)[C@@H]12	·	–	·	·	·
SMILES	H9c2 TAG inh	SMARCA2 act	TbMetRS inhib	AHR activator	Efflux pump inh
Cc1noc(C)c1C(=O)Nc1sccc1C(N)=O	–	7.9	–	–	–
COc1cc(OC)cc(C(=O)NNc2nc3cc4c(cc3s2)OCO4)c1	–	–	–	–	–
COC(=O)[C@]12C[C@H](CC(=O)NCc3ccc(C)o3)C(=O)N(Cc3cccc4ccccc34)C1=C[C@H](C1CCCC1)O[C@@H]2C	·	–	·	·	·
CCCC(=O)NC1=C(Cl)C(=O)c2ccccc2C1=O	–	–	–	·	·
Cc1cc(N/N=C/c2ccc(N(C)C)cc2)c2ccccc2n1	–	–	–	49.2	–
NC(=S)N/N=C/c1cccc(/C=N/NC(N)=S)c1	–	–	–	–	–
